Source: PubChem
In the library only some 2.8% were active in any assay of this set; here they are far more common.
NPY-Y2 PAM-ag = human NPY-Y2 potentiation or agonism, primary screen | P49146 | cells expressing NPY-Y2, potentiator/agonist read-out | activation, % at 3.6 µM | actives 0.45% (n = 220,000) | AID 1359; in the data active = activation above about 27%;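 note: cells stimulated with NPY near EC25 plus isoproterenol at EC100; 0% = vehicle plus submaximal agonist and 100% = vehicle plus saturating agonist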
Target sequence (P49146 whole entry, looked up): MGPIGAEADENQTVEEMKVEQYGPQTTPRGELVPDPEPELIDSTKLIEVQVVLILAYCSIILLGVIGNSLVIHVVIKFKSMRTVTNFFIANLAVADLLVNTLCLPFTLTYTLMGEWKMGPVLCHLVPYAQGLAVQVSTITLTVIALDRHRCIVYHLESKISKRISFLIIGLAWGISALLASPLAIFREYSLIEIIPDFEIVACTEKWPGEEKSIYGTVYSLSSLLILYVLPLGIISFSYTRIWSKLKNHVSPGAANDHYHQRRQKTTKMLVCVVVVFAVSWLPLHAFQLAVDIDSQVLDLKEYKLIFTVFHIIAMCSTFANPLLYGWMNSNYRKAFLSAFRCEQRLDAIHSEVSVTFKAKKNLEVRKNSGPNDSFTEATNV
EP2 mod = modulates human prostaglandin E2 receptor EP2 signaling; P43116; EP2-expressing cells, cAMP HTRF FRET, PGE2 co-stimulation; induction, % at 25 µM; actives 0.83% (n = 260,000); AID 940;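 active = compounds whose cAMP rise, as percent of the full-agonist control response, exceeds 60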;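 note: rat C6 glioma line stably carrying human EP2 under a CMV promoter; the protocol text gives 20 µM as final concentration; 100% = response of wells given 1 µM PGE2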
NPY-Y1 PAM-ag = potentiates or activates human NPY-Y1 receptor. NPY-Y1 expressing cells, potentiator/agonist activation. P25929. actives 0.37% (n = 220,000). activation, % at 3.6 µM; in the data active = activation above about 33%, passing the limit was not always enough;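 note: cells stimulated with NPY at EC10 then isoproterenol at EC100; 0% = low agonist plus stimulus and 100% = saturating agonist plus stimulus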
EP2 antag = EP2 receptor (human) inhibition; P43116; C6 glioma cells expressing human EP2, cAMP TR-FRET; cells stimulated with saturating PGE2; inhibition, % at 25 µM; actives 0.52% (n = 260,000); AID 1422;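 active = percent inhibition above 40 after rounding to a whole number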;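 note: rat C6 glioma host cells with rolipram phosphodiesterase inhibitor present; the protocol text gives 20 µM as final concentration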
NPY-Y1 antag = blocks the human neuropeptide Y Y1 receptor; HEK293-CNG Y1 cells, membrane potential fluorescence; NPY at EC95, then isoproterenol; inhibition, % at 3.6 µM; actives 1% (n = 200,000);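 active = inhibition above the campaign mean inhibition of all tested compounds plus 3 SD, cut at about 20% in these data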;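 note: 0% = DMSO wells given NPY plus isoproterenol and 100% = isoproterenol alone without NPY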
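Material: Y1- and CNG-channel-expressing HEK293 cells / Probe or stimulus: NPY 25 nM then isoproterenol 1 µM plus Ro 20-1724 25 µM / Doses: 3.6 µM single dose, DMSO 0.4% / Schedule: compound incubation 1 h at room temperature, readout 45 min post-stimulation / Signal: membrane potential fluorescence / Benchmarks: isoproterenol-only wells as full block versus NPY-plus-isoproterenol wells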
NPY Y2 blocker = NPY-Y2 (human) receptor antagonism. P49146. NPY-Y2 expressing cells, antagonist mode. inhibition, % at 2.7 µM. actives 0.99% (n = 140,000);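 note: 0% = vehicle with agonist challenge and 100% = reference antagonist with challenge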
NPY-Y1 ant conf = confirmation of human neuropeptide Y receptor Y1 antagonists; inhibition, % at 3.6 µM; AID 1254; HEK293-CNG NPY-Y1, membrane potential fluorescence, cAMP; NPY challenge against isoproterenol-raised cAMP; actives 21% (n = 1,200); shares compounds with NPY-Y1 antag; in the data active = inhibition above about 20%;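 note: 0% = vehicle with agonist plus stimulus and 100% = stimulus alone without agonist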
NPY2 antag ctr = antagonizes human NPY-Y2, counter-screen to NPY-Y1 antagonists. shares compounds with NPY-Y1 antag. HEK293 NPY-Y2 CNG membrane potential fluorescence, antagonism; cells given NPY, then isoproterenol. inhibition, % at 3.6 µM. actives 28% (n = 1,200). AID 1255;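 note: 0% = DMSO with agonist challenge and 100% = reference antagonist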
Starred values were filed as active, the others as inactive; nt = no result given. Cut-off read from the data, not from the text of the source, unless noted: active = inhibition above about 17%; inactive = the rest.

SMILES	NPY-Y2 PAM-ag	EP2 mod	NPY-Y1 PAM-ag	EP2 antag	NPY-Y1 antag	NPY Y2 blocker	NPY-Y1 ant conf	NPY2 antag ctr
O=C(COc1ccc(S(=O)(=O)N2CCCC2)cc1)NCc1ccc(Cl)cc1Cl	nt	-27	nt	14	nt	nt	nt	nt
CCC(CC)=NNC(=O)c1ccccc1OCc1ccc(F)cc1	-35	12	-66	6	21*	6	4	7
CCN(CC)c1ccc(S(=O)(=O)N2CCOCC2)cc1NC(=O)CN1CCc2ccccc2C1	10	7	23	12	23*	nt	2	8
COc1ccc(C[C@H]2CN3C(=NC[C@@H]3Cc3ccccc3)N2CCNC(=O)CCC2CCCCC2)cc1	-42	-27	-15	6	33*	nt	35*	36*
Cn1c(=NCC(O)COc2ccccc2)sc2ccccc21 (centres undefined)	-23	-37	-57	8	22*	12	7	15
COc1ccc(CNc2nc3ccccc3n2CCN2CCOCC2)cc1OC	nt	46	nt	9	nt	nt	nt	nt
COc1ccc(C(=O)NCCCc2nc3ccccc3n2Cc2cc(C)ccc2C)cc1OC	2	25	-6	15	2	0	nt	nt
Cc1ccc(S(=O)(=O)N2CCOCC2)cc1NC(=O)CN1CCC(Cc2ccccc2)CC1	-38	32	-9	5	30*	nt	11	15
Cc1ccc(-n2cc(CNCC3CC(=O)N(C4CC4)C3)c(-c3cccc(C)c3)n2)cc1 (centres undefined)	-29	-5	-40	0	22*	nt	10	17
C[n+]1cn(CC(O)COc2ccc(C(=O)O)cc2)c2ccccc21 (centres undefined)	nt	-13	nt	16	nt	nt	nt	nt
C=CCOc1ccc(Br)cc1/C=N/O	-9	13	-45	14	24*	11	12	7
N=c1c(C(=O)NCc2ccc3c(c2)OCO3)cc2c(=O)n3ccccc3nc2n1Cc1cccnc1	12	17	7	4	7	14	nt	nt
Cc1nc2ccccc2c(=O)n1NC(=O)c1ccco1	-11	27	-14	14	8	6	nt	nt
CC(=O)N(C)C(c1ccc(N(C)C)cc1)c1nnnn1-c1c(C)cccc1C (centres undefined)	0	12	-11	6	24*	6	11	4
CC1Cc2ccccc2N1C(=S)NC(=O)c1ccc(Cl)cc1Cl (centres undefined)	1	7	-18	5	25*	7	1	3
COc1ccc(C(=O)NNC(=O)CSc2ncc(C#N)c(N)n2)cc1	nt	-48	nt	17	nt	nt	nt	nt
CSCCC(NC(=O)c1ccco1)C(=O)OC(C)C(=O)NC(=O)NC1CCCCC1 (centres undefined)	-21	4	-27	8	25*	2	8	8
CCCN1CCCc2ccccc21	16	13	3	12	3	2	nt	nt
COc1ccc(CN2C(=O)c3ccccc3C2C(=O)NC2CCCC(C)C2C)c(OC)c1 (centres undefined)	-8	0	-16	11	36*	nt	10	7
CC1CCc2c(sc3ncn4c(SCC(=O)OC(C)C)nnc4c23)C1 (centres undefined)	nt	24	nt	4	nt	nt	nt	nt
CS(=O)(=O)N1CCc2cc(C(=O)N3CCCCC3c3nc4ccccc4[nH]3)ccc21 (centres undefined)	nt	-38	nt	nt	nt	nt	nt	nt
CCc1cc2cc3c(cc2nc1SCC(=O)Nc1cc(C)ccc1OC)OCCO3	nt	19	nt	8	nt	nt	nt	nt
OC(COc1ccc2c(c1)CCC2)CN1CCN(c2ccccc2F)CC1 (centres undefined)	-30	-43	-25	18	26*	10	13	16
Cc1nc2ccc(C(=O)NC3CCN(Cc4cccc(F)c4)CC3)cc2[nH]1	nt	-57	nt	5	nt	nt	nt	nt
C#CCNc1nc(C(C)C)nc2c1nnn2Cc1ccccc1	nt	27	nt	12	nt	nt	nt	nt
SMILES	NPY-Y2 PAM-ag	EP2 mod	NPY-Y1 PAM-ag	EP2 antag	NPY-Y1 antag	NPY Y2 blocker	NPY-Y1 ant conf	NPY2 antag ctr
O=C(CCc1nc(-c2ccccc2)c(-c2ccccc2)o1)OCc1ccc(Cl)cc1	-17	33	-34	7	17	13	nt	nt
O=C(c1ncoc1-c1cccs1)N1CCN(c2ccccc2F)CC1	nt	-75	nt	nt	nt	nt	nt	nt
O=C(NC1CCN(Cc2nnnn2C2CCCCC2)CC1)c1cccc(F)c1	nt	-20	nt	7	nt	nt	nt	nt
CC(C)Cn1cc(C(=O)N2CCC(C)CC2)c2c3ccccc3n(C)c2c1=O	-13	-32	-2	5	23*	nt	4	8
CCOC(=O)c1cc(-c2cccs2)nc2c1c(C)nn2-c1ccccn1	-22	31	-27	13	62*	nt	47*	22*
Cc1ccc(C2CC(c3ccccc3C)n3nc(N)nc3N2)cc1 (centres undefined)	-1	0	-8	10	13	2	nt	nt
COC(=O)c1c(NC(=O)Cc2ccccc2)sc(C(=O)Nc2cccc(OC)c2)c1C	nt	-22	nt	10	nt	nt	nt	nt
COc1ccc(-c2noc(CN3CCCCC3c3nccn3C)n2)cc1 (centres undefined)	-22	-43	-25	7	42*	nt	30*	14
COc1cccc(NC(=O)COC(=O)c2c3c(nc4ccccc24)CCC(C)C3)c1 (centres undefined)	12	-20	-3	2	31*	16	3	4
O=C(Cc1cccs1)N(CC1CCCO1)C1(C(=O)NC2CCCC2)CCCCC1 (centres undefined)	-10	10	-17	2	36*	nt	14	8
CC(C)Cn1cc(C(=O)NCc2cccs2)c2c3ccccc3n(C)c2c1=O	2	-14	-2	10	21*	16	4	5
COc1ccc(NC(=O)CCN2CCC(C)CC2)c(OC)c1	nt	5	nt	12	nt	nt	nt	nt
CCOC(=O)C1=C(C[n+]2ccccc2)C(C)(C)OC1=O	nt	-2	nt	9	nt	nt	nt	nt
O=C(CNC1CCCCCC1)Nc1ccccc1N1CCCCC1	-11	-17	12	8	11	9	nt	nt
Cc1ccc(-n2cc(CNCCc3ncc(C)[nH]3)c(-c3ccc(F)cc3)n2)cc1	-21	-55	-29	2	27*	nt	12	25*
Cc1ccccc1NC1=C(Cl)C(=O)N(C2CCCCC2)C1=O	7	-21	-14	20	22*	3	7	1
Cc1ccccc1OCCNC(=O)/C=C/c1ccc([N+](=O)[O-])cc1	-6	-78	-14	12	20*	8	10	10
NC(=O)NC(=O)COC(=O)c1ccccc1OCc1ccc(F)cc1	0	-1	15	8	nt	nt	nt	nt
